Data taken from ChEMBL document CHEMBL1152903, “Synthesis and activity of N-oxalylglycine and its derivatives as Jumonji C-domain-containing histone lysine demethylase inhibitors” (Bioorg Med Chem Lett, 2009).
Activity calls are given as the source filed them. No cut-off for these calls is given here.

Columns and labels:
[1] = biological target: T1, Lysine-specific demethylase 4D (Homo sapiens) (UniProt Q6B0I6); assay: Inhibition of JMJD2D-mediated H3K9 demethylation activity at 3 mM
T1 sequence (whole entry): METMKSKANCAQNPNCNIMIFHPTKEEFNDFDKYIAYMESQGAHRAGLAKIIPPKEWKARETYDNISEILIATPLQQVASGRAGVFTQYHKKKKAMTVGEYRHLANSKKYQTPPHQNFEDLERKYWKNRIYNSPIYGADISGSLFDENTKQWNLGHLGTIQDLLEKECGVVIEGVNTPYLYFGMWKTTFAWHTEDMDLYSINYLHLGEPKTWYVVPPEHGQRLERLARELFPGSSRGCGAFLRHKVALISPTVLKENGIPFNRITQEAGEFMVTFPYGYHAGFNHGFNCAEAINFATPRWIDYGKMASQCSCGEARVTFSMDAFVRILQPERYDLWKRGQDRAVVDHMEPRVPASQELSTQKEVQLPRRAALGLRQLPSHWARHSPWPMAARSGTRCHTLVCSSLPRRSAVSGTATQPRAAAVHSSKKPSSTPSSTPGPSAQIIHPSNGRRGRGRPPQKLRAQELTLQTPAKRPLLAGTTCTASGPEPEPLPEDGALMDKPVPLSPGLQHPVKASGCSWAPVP
In short: (§1)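 Full-length GST-JMJD2D, expressed in E. coli and purified on glutathione-agarose, was incubated with histones, α-ketoglutarate, 2 mM ascorbate and 0.2 mM (NH₄)₂Fe(SO₄)₂ in 50 mM Hepes pH 7.4 with 50 mM NaCl and 50 mM KCl. Inhibitor in DMSO, or DMSO alone, was present for 2 h at 37 °C. H3K9me₃ was detected by Western blot with ECL, with H4K20me₁ as a control.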

[2] = biological target: T2, Lysine-specific demethylase 4C (Homo sapiens) (UniProt Q9H3R0); assay: Inhibition of JMJD2C-mediated H3K9 demethylation activity at 3 mM
T2 sequence (whole entry): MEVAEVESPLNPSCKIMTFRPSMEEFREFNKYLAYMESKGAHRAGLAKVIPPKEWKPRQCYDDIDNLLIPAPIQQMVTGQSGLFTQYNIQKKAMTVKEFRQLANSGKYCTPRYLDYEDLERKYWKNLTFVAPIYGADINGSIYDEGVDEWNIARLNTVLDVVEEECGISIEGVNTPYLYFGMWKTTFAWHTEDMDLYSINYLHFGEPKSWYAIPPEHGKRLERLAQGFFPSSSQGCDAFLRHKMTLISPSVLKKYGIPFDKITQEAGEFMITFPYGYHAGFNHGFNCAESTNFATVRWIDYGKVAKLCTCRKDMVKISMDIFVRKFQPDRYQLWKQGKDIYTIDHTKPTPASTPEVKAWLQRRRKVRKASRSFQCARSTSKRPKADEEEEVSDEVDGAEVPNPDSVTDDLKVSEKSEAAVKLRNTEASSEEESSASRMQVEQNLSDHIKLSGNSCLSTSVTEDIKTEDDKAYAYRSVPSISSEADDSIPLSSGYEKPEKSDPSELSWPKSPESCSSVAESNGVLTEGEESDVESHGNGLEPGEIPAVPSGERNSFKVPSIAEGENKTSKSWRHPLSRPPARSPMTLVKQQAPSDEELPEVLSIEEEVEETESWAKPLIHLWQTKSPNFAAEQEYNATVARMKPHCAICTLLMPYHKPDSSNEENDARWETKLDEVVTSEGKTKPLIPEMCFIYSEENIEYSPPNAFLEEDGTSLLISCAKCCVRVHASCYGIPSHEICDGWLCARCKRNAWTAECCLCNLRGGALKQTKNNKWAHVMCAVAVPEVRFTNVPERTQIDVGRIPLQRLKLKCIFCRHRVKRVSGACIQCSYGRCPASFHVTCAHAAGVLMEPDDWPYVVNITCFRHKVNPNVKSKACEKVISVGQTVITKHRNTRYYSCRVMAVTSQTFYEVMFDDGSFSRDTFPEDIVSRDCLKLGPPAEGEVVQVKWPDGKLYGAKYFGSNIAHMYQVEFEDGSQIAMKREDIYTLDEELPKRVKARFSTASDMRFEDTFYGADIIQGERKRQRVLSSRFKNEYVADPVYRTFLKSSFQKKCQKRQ
In short: (§2)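 GST fusions of JMJD2A (aa 2–350) or JMJD2C (aa 2–352), made in E. coli and purified on glutathione-agarose. Each was incubated with histones in 50 mM Hepes pH 7.4, 50 mM NaCl, 50 mM KCl, 2 mM ascorbate, 0.2 mM (NH₄)₂Fe(SO₄)₂ and α-ketoglutarate, with inhibitor in DMSO or DMSO alone, 1 h at 37 °C. Read-out was anti-H3K9me₃ Western blot with ECL; H4K20me₁ served as a control.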

[3] = biological target: T3, Lysine-specific demethylase 4A (Homo sapiens) (UniProt O75164); assay: Inhibition of JMJD2A-mediated H3K9 demethylation activity at 3 mM; in short: as §2
T3 sequence (whole entry): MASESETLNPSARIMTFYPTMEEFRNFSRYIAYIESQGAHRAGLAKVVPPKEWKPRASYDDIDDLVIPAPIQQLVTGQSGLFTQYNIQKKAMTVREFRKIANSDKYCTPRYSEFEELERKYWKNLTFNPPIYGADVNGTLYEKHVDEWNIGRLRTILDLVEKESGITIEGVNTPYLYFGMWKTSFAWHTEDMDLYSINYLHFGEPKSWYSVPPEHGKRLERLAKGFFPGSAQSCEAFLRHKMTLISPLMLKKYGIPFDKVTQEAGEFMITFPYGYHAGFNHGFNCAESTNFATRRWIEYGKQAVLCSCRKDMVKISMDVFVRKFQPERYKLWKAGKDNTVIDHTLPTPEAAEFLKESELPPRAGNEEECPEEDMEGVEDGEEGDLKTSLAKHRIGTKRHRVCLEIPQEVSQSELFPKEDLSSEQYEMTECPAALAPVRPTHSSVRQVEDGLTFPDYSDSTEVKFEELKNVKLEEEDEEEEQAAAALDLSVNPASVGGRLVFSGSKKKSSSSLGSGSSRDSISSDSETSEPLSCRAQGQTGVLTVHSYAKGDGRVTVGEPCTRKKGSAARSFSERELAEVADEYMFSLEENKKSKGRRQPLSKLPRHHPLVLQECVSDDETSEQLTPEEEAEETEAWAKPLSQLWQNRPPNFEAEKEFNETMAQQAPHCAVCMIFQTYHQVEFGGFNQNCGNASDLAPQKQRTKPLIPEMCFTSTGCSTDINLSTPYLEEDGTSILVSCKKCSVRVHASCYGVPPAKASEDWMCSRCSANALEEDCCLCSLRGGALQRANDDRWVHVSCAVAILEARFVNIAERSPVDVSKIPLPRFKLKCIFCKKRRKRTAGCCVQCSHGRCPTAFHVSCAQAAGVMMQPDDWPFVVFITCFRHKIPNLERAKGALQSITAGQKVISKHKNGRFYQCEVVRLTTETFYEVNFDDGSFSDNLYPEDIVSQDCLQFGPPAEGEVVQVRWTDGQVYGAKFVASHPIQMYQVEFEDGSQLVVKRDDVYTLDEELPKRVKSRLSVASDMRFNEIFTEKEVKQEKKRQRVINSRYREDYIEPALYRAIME

[4] = biological target: T3, Lysine-specific demethylase 4A (Homo sapiens); assay: Inhibition of JMJD2A-mediated H3K9 demethylation activity at 1 mM; in short: as §2
[5] = biological target: T2, Lysine-specific demethylase 4C (Homo sapiens); assay: Inhibition of JMJD2C-mediated H3K9 demethylation activity at 1 mM; in short: as §2
[6] = biological target: T1, Lysine-specific demethylase 4D (Homo sapiens); assay: Inhibition of JMJD2D-mediated H3K9 demethylation activity at 1 mM; in short: as §1
[7] = biological target: T2, Lysine-specific demethylase 4C (Homo sapiens); assay: Inhibition of JMJD2C-mediated H3K9 demethylation in human 293T cells at 2.5 mM; type: cell-based
In short: (§3)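 293T cells were transfected with or without Flag-JMJD2C by calcium phosphate coprecipitation; the precipitate was washed off with PBS after 12 h. Cells were grown 12 h in DMEM + 10% FCS under 10% CO₂, then for 24 h in fresh medium containing inhibitor in DMSO or 1% DMSO. Lysates were boiled in Laemmli buffer and histone methylation was assessed by Western blotting.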

[8] = biological target: T2, Lysine-specific demethylase 4C (Homo sapiens); assay: Inhibition of JMJD2C-mediated H3K36 demethylation in human 293T cells at 2.5 mM; type: cell-based; in short: as §3
[9] = biological target: Lysine-specific demethylase 4C (Homo sapiens) (UniProt Q9H3R0); assay: Inhibition of JMJD2-mediated H3K9 demethylation in human 293T cells at 2.5 mM
[10] = biological target: Lysine-specific demethylase 4C (Homo sapiens) (UniProt Q9H3R0); assay: Inhibition of JMJD2-mediated H3K36 demethylation in human 293T cells at 2.5 mM
[11] = biological target: T2, Lysine-specific demethylase 4C (Homo sapiens); assay: Inhibition of JMJD2C-mediated H3K36 demethylation in human 293T cells at […]; type: cell-based; in short: as §3
[12] = biological target: T2, Lysine-specific demethylase 4C (Homo sapiens); assay: Inhibition of JMJD2C-mediated H3K9 demethylation in human 293T cells at […]; type: cell-based; in short: as §3

SMILES	Histone_modification [1]	Histone_modification [2]	Histone_modification [3]	Histone_modification [4]	Histone_modification [5]	Histone_modification [6]	Histone_modification [7]	Histone_modification [8]	Histone_modification [9]	Histone_modification [10]	Histone_modification [11]	Histone_modification [12]
COC(=O)CNC(=O)C(=O)OC	–	–	–	–	–	–	Active	Active	Active	Active	–	–
COC(=O)CN(Cc1ccc(N(C)C)cc1)C(=O)C(=O)OC	–	–	–	–	–	–	inactive	inactive	Active	–	–	–
COC(=O)CCC(=O)OC	–	–	–	–	–	–	–	–	–	–	inactive	inactive
CN(C)c1ccc(CCN(CC(=O)O)C(=O)C(=O)O)cc1	Active	Active	Active	inactive	inactive	Active	–	–	–	–	–	–
O=C(O)CNC(=O)C(=O)O	Active	Active	Active	Active	Active	Active	–	–	–	–	–	–
CN(C)c1ccc(CCCN(CC(=O)O)C(=O)C(=O)O)cc1	–	Active-partial	Active-partial	inactive	inactive	Active	–	–	–	–	–	–

Other lines, results leading:

Histone_modification [1]	Histone_modification [2]	Histone_modification [3]	Histone_modification [4]	Histone_modification [5]	Histone_modification [6]	Histone_modification [7]	Histone_modification [8]	Histone_modification [9]	Histone_modification [10]	Histone_modification [11]	Histone_modification [12]	SMILES
Active	Active	Active	inactive	inactive	–	–	–	–	–	–	–	CN(C)c1cccc(CN(CC(=O)O)C(=O)C(=O)O)c1
Active	Active	Active	inactive	inactive	Active	–	–	–	–	–	–	CN(C)c1ccc(CN(CC(=O)O)C(=O)C(=O)O)cc1
